Reference: ChEMBL document CHEMBL1938329, “The discovery of potent, selective, and orally active pyrazoloquinolines as PDE10A inhibitors for the treatment of Schizophrenia” (Bioorg Med Chem Lett, 2012)
pIC50, pKi: −log10 of the molar value. Activity calls are given as the source filed them. The rule behind the calls is not given here.

What was measured:
[1] = target: cAMP and cAMP-inhibited cGMP 3',5'-cyclic phosphodiesterase 10A (Homo sapiens, UniProt Q9Y233); assay: Inhibition of recombinant human PDE10A using [3H]cAMP as substrate by scintillation proximity assay
cAMP and cAMP-inhibited cGMP 3',5'-cyclic phosphodiesterase 10A, sequence (Q9Y233 whole entry): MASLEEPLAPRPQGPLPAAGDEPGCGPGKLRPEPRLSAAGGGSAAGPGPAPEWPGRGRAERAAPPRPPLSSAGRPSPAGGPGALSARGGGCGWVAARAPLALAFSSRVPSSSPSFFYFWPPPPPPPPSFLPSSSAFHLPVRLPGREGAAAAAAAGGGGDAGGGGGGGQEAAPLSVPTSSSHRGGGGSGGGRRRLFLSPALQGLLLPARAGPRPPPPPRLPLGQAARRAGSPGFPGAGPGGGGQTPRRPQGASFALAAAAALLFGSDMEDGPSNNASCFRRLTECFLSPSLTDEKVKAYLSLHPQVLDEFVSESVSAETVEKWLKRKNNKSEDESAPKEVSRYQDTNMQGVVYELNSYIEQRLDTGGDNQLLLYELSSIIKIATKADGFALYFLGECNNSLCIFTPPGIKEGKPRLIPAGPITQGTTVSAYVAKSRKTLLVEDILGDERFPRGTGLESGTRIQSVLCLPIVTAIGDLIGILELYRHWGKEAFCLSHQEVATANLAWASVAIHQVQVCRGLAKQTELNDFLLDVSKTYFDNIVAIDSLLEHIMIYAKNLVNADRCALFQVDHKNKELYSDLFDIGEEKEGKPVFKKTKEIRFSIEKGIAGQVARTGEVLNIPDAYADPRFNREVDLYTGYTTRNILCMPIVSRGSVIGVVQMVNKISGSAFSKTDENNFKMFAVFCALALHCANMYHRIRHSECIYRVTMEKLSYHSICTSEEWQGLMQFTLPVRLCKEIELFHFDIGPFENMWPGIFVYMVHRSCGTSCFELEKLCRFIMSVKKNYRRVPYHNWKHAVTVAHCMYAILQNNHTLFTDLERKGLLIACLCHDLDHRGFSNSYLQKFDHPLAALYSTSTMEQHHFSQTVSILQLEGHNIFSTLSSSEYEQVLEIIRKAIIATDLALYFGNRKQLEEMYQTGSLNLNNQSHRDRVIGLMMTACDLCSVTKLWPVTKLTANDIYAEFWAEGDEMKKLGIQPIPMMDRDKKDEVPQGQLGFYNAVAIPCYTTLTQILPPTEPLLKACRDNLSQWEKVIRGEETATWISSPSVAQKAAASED
In short: (§1)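 Scintillation proximity assay with [³H]cAMP as substrate, measuring hydrolysis of cAMP to AMP by recombinant human PDEs 1–11. Ki values are means of at least two experiments.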

Phosphodiesterase 6 = assay: Inhibition of recombinant human PDE6 using [3H]cAMP as substrate by scintillation proximity assay; assay type: protein assay; in short: as §1
[2] = Drug uptake in rat brain at 10 mg/kg, po after 6 hrs; assay type: ADME, organism-based; design: dose 10 mg/kg, route oral; conditions: read-out: Drug uptake
In short: (§2)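 Rat cassette-accelerated rapid screen, 10 mg/kg oral. Plasma exposure measured over 0–6 h. Brain drug concentration taken at 6 h. Brain/plasma ratio is brain over plasma drug concentration at 6 h.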

Rattus norvegicus [3] = assay: Antipsychotic activity in CD rat assessed as inhibition of MK-801-induced hyperactivity at 30 mg/kg, po relative to control; assay type: functional, organism-based; design: dose 30 mg/kg
In short: (§3)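 Male CD rats habituated to locomotor activity chambers 24 h before testing. On test day, MK-801 (0.3 mg/kg, sc) co-administered with PDE10 inhibitor (po), then rats placed in apparatus. Inhibition expressed as percent of activity in inhibitor + MK-801 group relative to vehicle + MK-801 group.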

[4] = target: T1, Phosphodiesterase 6 (Homo sapiens) (UniProt Q13956+P18545+P35913+O43924+P16499+P51160); assay: Inhibition of recombinant human PDE6 using [3H]cAMP as substrate at 1 uM by scintillation proximity assay; assay type: protein assay
Rattus norvegicus [5] = assay: Antipsychotic activity in CD rat assessed as inhibition of MK-801-induced hyperactivity at 10 mg/kg, po relative to control; assay type: functional, organism-based; design: dose 10 mg/kg; in short: as §3
[6] = AUC (0 to 6 hrs) in rat at 10 mg/kg, po; assay type: ADME, organism-based; design: time < 6 hr, dose 10 mg/kg, route oral; conditions: plasma; in short: as §2
Homo sapiens [7] = species: Homo sapiens; assay: Selectivity ratio of Ki for recombinant human PDE1 to Ki for recombinant human PDE10A
In short: (§4)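 Recombinant human PDE enzymes (PDE1–11) were tested in a scintillation proximity assay with [³H]cAMP as substrate, measuring hydrolysis of cAMP to AMP. Ki values are means of at least two experiments. The ratio is the Ki for each off-target PDE divided by the PDE10A Ki.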

[8] = Ratio of drug level in brain to plasma in rat at 10 mg/kg, po at 6 hrs; assay type: ADME, organism-based; design: dose 10 mg/kg, route oral; conditions: read-out: BPR; in short: as §2
Homo sapiens [9] = species: Homo sapiens; assay: Selectivity ratio of Ki for recombinant human PDE4 to Ki for recombinant human PDE10A; in short: as §4
Homo sapiens [10] = species: Homo sapiens; assay: Selectivity ratio of Ki for recombinant human PDE6 to Ki for recombinant human PDE10A; in short: as §4
Homo sapiens [11] = species: Homo sapiens; assay: Selectivity ratio of Ki for recombinant human PDE5A to Ki for recombinant human PDE10A; in short: as §4
Homo sapiens [12] = species: Homo sapiens; assay: Selectivity ratio of Ki for recombinant human PDE2 to Ki for recombinant human PDE10A; in short: as §4
Homo sapiens [13] = species: Homo sapiens; assay: Selectivity ratio of Ki for recombinant human PDE9 to Ki for recombinant human PDE10A; in short: as §4
Homo sapiens [14] = species: Homo sapiens; assay: Selectivity ratio of Ki for recombinant human PDE8 to Ki for recombinant human PDE10A; in short: as §4
Homo sapiens [15] = species: Homo sapiens; assay: Selectivity ratio of Ki for recombinant human PDE3 to Ki for recombinant human PDE10A; in short: as §4
Homo sapiens [16] = species: Homo sapiens; assay: Selectivity ratio of Ki for recombinant human PDE11 to Ki for recombinant human PDE10A; in short: as §4
Homo sapiens [17] = species: Homo sapiens; assay: Selectivity ratio of Ki for recombinant human PDE7 to Ki for recombinant human PDE10A; in short: as §4
[18] = target: cGMP-specific 3',5'-cyclic phosphodiesterase (Homo sapiens, UniProt O76074); assay: Inhibition of recombinant human PDE5A using [3H]cAMP as substrate by scintillation proximity assay; in short: as §1
[19] = target: 5-hydroxytryptamine receptor 1B (Homo sapiens) (UniProt P28222); assay: Inhibition of 5HT1b at 10 uM
5-hydroxytryptamine receptor 1B (Homo sapiens), sequence (P28222 whole entry): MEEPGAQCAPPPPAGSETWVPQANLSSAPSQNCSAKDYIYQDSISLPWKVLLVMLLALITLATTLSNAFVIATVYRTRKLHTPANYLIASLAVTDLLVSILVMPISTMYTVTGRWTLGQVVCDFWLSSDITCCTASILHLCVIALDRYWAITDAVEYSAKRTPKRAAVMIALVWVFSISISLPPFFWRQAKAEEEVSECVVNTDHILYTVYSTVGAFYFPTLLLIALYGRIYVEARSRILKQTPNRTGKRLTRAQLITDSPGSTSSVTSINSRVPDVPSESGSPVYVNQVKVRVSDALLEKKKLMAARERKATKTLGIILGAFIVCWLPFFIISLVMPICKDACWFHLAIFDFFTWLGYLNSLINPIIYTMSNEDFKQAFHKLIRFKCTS

Phosphodiesterase 1 = Phosphodiesterase 1 (Homo sapiens, UniProt P54750+Q01064+Q14123); assay: Inhibition of recombinant human PDE1 using [3H]cAMP as substrate by scintillation proximity assay; assay type: protein assay; in short: as §1
[20] = target: T2, 5-hydroxytryptamine receptor 3A (Homo sapiens) (UniProt P46098); assay: Inhibition of 5HT3 at 10 uM
T2 sequence (whole entry): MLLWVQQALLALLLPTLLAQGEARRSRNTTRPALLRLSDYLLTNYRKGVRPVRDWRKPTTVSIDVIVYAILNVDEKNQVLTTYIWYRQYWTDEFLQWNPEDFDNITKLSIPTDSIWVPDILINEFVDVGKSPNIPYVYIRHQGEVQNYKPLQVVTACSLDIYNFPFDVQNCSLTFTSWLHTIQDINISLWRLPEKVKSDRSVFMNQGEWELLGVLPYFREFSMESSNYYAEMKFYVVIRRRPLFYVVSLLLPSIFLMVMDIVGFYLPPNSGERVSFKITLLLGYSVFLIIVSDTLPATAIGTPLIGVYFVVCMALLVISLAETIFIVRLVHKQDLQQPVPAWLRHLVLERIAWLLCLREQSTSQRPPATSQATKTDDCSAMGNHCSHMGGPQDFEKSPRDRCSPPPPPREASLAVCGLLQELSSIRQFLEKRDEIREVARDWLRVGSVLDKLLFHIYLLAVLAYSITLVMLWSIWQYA

[21] = target: Casein kinase I isoform delta (Homo sapiens, UniProt P48730); assay: Inhibition of CK1delta
Casein kinase I isoform delta, sequence (P48730 whole entry, canonical isoform): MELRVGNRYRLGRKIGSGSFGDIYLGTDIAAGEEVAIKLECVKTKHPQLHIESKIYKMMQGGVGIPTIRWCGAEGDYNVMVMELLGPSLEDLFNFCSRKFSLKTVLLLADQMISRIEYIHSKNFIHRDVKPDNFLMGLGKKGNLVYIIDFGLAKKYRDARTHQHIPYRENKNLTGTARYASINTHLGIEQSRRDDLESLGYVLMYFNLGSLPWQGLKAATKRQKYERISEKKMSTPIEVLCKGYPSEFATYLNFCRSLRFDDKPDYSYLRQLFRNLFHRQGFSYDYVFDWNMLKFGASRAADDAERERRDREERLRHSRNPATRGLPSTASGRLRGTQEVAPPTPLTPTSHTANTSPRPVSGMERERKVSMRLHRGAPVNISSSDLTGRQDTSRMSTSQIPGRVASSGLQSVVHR

Phosphodiesterase 4 = Phosphodiesterase 4 (Homo sapiens, UniProt P27815+Q08499+Q07343+Q08493); assay: Inhibition of recombinant human PDE4 using [3H]cAMP as substrate by scintillation proximity assay; assay type: protein assay; in short: as §1
[22] = target: High affinity cGMP-specific 3',5'-cyclic phosphodiesterase 9A (Homo sapiens, UniProt O76083); assay: Inhibition of recombinant human PDE9 using [3H]cAMP as substrate by scintillation proximity assay; in short: as §1
High affinity cGMP-specific 3',5'-cyclic phosphodiesterase 9A, sequence (O76083 whole entry): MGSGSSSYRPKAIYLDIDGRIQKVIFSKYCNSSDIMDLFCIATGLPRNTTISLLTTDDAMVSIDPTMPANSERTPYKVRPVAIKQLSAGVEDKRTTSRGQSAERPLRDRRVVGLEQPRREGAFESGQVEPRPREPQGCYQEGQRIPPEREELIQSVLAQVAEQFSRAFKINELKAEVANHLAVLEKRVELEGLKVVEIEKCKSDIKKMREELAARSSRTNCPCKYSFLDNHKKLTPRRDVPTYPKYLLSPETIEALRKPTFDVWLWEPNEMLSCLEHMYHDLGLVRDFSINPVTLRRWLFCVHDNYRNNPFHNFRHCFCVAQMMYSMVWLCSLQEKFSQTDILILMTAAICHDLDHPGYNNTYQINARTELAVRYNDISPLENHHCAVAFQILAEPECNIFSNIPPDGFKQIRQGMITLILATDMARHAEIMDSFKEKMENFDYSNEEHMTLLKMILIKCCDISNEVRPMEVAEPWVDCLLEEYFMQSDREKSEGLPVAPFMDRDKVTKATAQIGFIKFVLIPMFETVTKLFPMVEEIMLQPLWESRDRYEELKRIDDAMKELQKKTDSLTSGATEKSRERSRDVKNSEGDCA

Phosphodiesterase 8 = Phosphodiesterase 8 (Homo sapiens, UniProt O95263+O60658); assay: Inhibition of recombinant human PDE8 using [3H]cAMP as substrate by scintillation proximity assay; assay type: protein assay; in short: as §1
Phosphodiesterase 7 = Phosphodiesterase 7 (Homo sapiens, UniProt Q13946+Q9NP56); assay: Inhibition of recombinant human PDE7 using [3H]cAMP as substrate by scintillation proximity assay; assay type: protein assay; in short: as §1
[23] = target: Dual 3',5'-cyclic-AMP and -GMP phosphodiesterase 11A (Homo sapiens, UniProt Q9HCR9); assay: Inhibition of recombinant human PDE11 using [3H]cAMP as substrate by scintillation proximity assay; in short: as §1
Dual 3',5'-cyclic-AMP and -GMP phosphodiesterase 11A, sequence (Q9HCR9 whole entry): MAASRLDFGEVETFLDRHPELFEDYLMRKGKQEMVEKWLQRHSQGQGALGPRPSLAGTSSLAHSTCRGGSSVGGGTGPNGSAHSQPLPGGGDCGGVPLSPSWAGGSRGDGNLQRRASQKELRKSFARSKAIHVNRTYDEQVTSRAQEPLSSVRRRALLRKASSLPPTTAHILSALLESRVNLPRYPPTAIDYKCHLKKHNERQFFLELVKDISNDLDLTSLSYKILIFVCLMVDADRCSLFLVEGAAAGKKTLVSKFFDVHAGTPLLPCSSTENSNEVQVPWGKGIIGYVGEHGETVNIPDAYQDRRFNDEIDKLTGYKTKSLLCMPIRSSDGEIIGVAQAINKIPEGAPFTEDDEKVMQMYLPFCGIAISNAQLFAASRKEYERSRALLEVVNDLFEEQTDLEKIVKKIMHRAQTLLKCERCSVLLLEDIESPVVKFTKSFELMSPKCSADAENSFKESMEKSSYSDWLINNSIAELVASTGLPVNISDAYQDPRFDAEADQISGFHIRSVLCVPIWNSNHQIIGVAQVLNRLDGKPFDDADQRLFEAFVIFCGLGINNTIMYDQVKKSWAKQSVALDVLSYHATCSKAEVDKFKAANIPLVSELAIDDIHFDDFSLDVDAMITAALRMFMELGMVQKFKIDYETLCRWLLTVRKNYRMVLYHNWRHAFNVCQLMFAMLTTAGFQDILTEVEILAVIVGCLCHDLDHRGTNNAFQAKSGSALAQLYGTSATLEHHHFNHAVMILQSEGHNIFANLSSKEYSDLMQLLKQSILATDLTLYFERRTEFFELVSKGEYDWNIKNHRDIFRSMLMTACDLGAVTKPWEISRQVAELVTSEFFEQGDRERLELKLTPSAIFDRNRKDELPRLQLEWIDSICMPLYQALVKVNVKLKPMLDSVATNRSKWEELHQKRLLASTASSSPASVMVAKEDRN

[24] = target: 5-hydroxytryptamine receptor 7 (Homo sapiens) (UniProt P34969); assay: Inhibition of 5HT7 at 10 uM
5-hydroxytryptamine receptor 7 (Homo sapiens), sequence (P34969 whole entry): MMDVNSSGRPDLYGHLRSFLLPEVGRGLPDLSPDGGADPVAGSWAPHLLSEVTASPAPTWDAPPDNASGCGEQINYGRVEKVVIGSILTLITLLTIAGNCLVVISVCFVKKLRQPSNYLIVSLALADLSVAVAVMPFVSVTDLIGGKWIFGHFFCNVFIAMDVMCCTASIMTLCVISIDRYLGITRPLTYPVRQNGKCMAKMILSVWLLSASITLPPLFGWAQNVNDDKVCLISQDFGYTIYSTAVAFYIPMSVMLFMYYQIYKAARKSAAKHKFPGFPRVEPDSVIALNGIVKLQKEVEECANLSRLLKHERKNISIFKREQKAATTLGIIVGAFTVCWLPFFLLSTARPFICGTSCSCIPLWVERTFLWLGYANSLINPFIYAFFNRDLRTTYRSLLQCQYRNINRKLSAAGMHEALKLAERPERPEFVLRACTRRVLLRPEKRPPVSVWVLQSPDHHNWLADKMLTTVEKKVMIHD

[25] = target: cGMP-dependent 3',5'-cyclic phosphodiesterase (Homo sapiens, UniProt O00408); assay: Inhibition of recombinant human PDE2 using [3H]cAMP as substrate by scintillation proximity assay; in short: as §1
cGMP-dependent 3',5'-cyclic phosphodiesterase, sequence (O00408 whole entry): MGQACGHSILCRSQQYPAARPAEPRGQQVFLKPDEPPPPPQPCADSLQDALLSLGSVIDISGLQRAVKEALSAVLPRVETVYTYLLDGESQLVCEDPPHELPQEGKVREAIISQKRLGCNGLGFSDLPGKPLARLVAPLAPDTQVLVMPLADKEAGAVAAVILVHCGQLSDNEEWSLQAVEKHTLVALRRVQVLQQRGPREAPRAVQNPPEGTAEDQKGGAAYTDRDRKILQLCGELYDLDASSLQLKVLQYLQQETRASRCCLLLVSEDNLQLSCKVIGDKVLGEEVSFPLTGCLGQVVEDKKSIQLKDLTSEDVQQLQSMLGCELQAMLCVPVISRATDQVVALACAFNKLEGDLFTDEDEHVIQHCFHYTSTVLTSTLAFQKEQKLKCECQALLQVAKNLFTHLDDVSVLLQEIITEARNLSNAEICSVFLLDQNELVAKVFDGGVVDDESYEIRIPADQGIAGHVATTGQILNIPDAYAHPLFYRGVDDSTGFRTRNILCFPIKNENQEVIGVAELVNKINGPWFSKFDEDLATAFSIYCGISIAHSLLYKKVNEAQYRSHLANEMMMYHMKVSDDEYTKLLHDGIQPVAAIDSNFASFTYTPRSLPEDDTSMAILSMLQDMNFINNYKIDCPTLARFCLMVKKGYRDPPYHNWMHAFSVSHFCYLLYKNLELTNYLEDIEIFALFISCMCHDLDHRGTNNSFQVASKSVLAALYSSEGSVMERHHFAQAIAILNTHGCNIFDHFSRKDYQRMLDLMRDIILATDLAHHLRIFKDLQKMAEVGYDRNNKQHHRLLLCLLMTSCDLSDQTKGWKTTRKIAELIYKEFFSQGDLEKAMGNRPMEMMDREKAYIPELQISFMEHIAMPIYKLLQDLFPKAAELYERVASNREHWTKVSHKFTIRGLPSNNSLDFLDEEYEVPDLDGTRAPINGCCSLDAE

Phosphodiesterase 3 = Phosphodiesterase 3 (Homo sapiens, UniProt Q14432+Q13370); assay: Inhibition of recombinant human PDE3 using [3H]cAMP as substrate by scintillation proximity assay; assay type: protein assay; in short: as §1
[26] = Plasma protein binding in rat; assay type: ADME, cell-free; conditions: read-out: PPB (converted)
[27] = target: T1, Phosphodiesterase 6 (Homo sapiens); assay: Inhibition of recombinant human PDE6 using [3H]cAMP as substrate at 3.6 uM by scintillation proximity assay; assay type: protein assay

COc1cc(C)c2nc3[nH]nc(C)c3c(NCC3CCOCC3)c2c1 gave a pKi [1] of 7.28 and a Ki (Phosphodiesterase 6) of 697 nM.
With COc1cc(C)c2nc3[nH]nc(C)c3c(N3CCSCC3)c2c1 the pKi [1] was 6.71.
Work on COc1cc(C)c2nc3[nH]nc(C)c3c(N3CCC(CN)CC3)c2c1 yielded a pKi [1] of 9.30.
With COc1cc(C)c2nc3[nH]nc(C)c3c(N3CCC(NC(N)=O)CC3)c2c1 the concentration at 6 h [2] was under 10 ng/g and the pKi [1] was 7.57.
With COc1cc(C)c2nc3[nH]nc(C)c3c(OC3CCOCC3)c2c1 the inhibition (Rattus norvegicus [3]) was “Active”, the inhibition [4] was 30% and the pKi [1] was 8.51. The inhibition (Rattus norvegicus [5]) was “inactive” and the AUC(0-t) at 6 h [6] was 10.6 µM·h.
For COc1cc(C)c2nc3[nH]nc(C)c3c(N3CCOC(CO)C3)c2c1 (racemic), the concentration at 6 h [2] was under 10 ng/g and the pKi [1] was 8.02.
With COc1cc(C)c2nc3[nH]nc(C)c3c(N3CCCOCC3)c2c1 the Ratio Ki (Homo sapiens [7]) was over 1450, the inhibition (Rattus norvegicus [3]) was “Active” and the Kp at 6 h [8] was 0.3. The Ratio Ki (Homo sapiens [9]) was over 1450, the Ratio Ki (Homo sapiens [10]) was over 1450 and the pKi [1] was 8.44. For the same compound, the Ratio Ki (Homo sapiens [11]) was over 1450, the Ratio Ki (Homo sapiens [12]) was over 1450 and the Ratio Ki (Homo sapiens [13]) was over 1450. It also gave an AUC(0-t) at 6 h [6] of 11 µM·h, a Ratio Ki (Homo sapiens [14]) of over 1450 and a Ratio Ki (Homo sapiens [15]) of over 1450. For the same compound, the Ratio Ki (Homo sapiens [16]) was over 1450 and the Ratio Ki (Homo sapiens [17]) was over 1450.
COc1cc(C)c2nc3[nH]nc(C)c3c(NCCc3ccncc3)c2c1 gave a pKi [1] of 7.15 and a Ki (Phosphodiesterase 6) of 554 nM.
Work on COc1cc(C)c2nc3[nH]nc(C)c3c(N3CCCC(CO)C3)c2c1 (racemic) yielded a concentration at 6 h [2] of under 10 ng/g and a pKi [1] of 7.54.
Work on COc1ccc2nc3[nH]nc(C)c3c(N3CCNCC3)c2c1 yielded a pKi [1] of 6.23.
For COc1cc(C)c2nc3[nH]nc(C)c3c(NCc3ccccn3)c2c1, the pKi [1] was 8.22 and the Ki (Phosphodiesterase 6) was 1811 nM.
Compound COc1cc(C)c2nc3[nH]nc(C)c3c(NCC3CCCCO3)c2c1 (centres undefined) has a pKi [1] of 6.89 and a Ki (Phosphodiesterase 6) of 843 nM.
For COc1cc(C)c2nc3[nH]nc(C)c3c(NCC3CN(C)CCO3)c2c1 (centres undefined), the pKi [1] was 6.55.
For COc1cc(C)c2nc3[nH]nc(C)c3c(N3CCNCC3)c2c1, the pKi [18] was under 4.00, the inhibition [19] was 54% and the Ki (Phosphodiesterase 1) was “>= 770 nM”. It also gave a Kp at 6 h [8] of 1.2, an inhibition [20] of 54% and a pIC50 [21] of 6.49. For the same compound, the Ki (Phosphodiesterase 4) was “>= 770 nM”, the concentration at 6 h [2] was 123 ng/g and the pKi [22] was at most 6.11. For the same compound, the Ki (Phosphodiesterase 8) was “>= 770 nM”, the Ki (Phosphodiesterase 7) was “>= 770 nM” and the pKi [23] was at most 6.11. The inhibition [24] was 54%, the AUC(0-t) at 6 h [6] was 3.3 µM·h and the pKi [25] was at most 6.11. For the same compound, the Ki (Phosphodiesterase 6) was “>= 770 nM”, the Ki (Phosphodiesterase 3) was “>= 770 nM” and the fraction unbound [26] was 0.16.
COc1cc(C)c2nc3[nH]nc(C)c3c(NC3CCNCC3)c2c1 gave an inhibition [27] of 48% and a pKi [1] of 7.26.
COc1cc(C)c2nc3[nH]nc(C)c3c(NCC3CNCCO3)c2c1 (centres undefined) gave a pKi [1] of 8.30 and a Ki (Phosphodiesterase 6) of 13882 nM.
